Laboratory results from ChEMBL document CHEMBL4689842, “EUbOPEN Chemogenomics Library wave 1” (2021).
Several values for one entry are separate records, joined by “and”; a condition that tells them apart may be missing. Identical values can stand only once.

System: Fibroblast
Experiment: Multiplex assay against human fibroblast
Type: toxicity, cell-based
Summary of the method: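 Live cells carried four stains from seeding: Hoechst33342, BioTracker Green Microtubule Cytoskeleton Dye, MitoTracker Red and Annexin V Alexa Fluor 680. They were imaged on a CQ1 microscope at 37°C and 5% CO2 after compound addition. Using CellPathfinder machine-learning gating, cells were split into Hoechst high-intensity objects or normal cells, normal cells into healthy, pyknosed or fragmented nuclei, and pyknosed cells into mitotic or apoptotic; tubulin, mitochondrial-mass and membrane-permeability phenotypes are per cents of healthy-nucleus cells.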

[1] = 12 h, 1 µM, compound concentration 1 uM, replicate 1
[2] = 12 h, 1 µM, compound concentration 1 uM, replicate 2
[3] = 12 h, 10 µM, compound concentration 10 uM, replicate 1
[4] = 12 h, 10 µM, compound concentration 10 uM, replicate 2
[5] = 24 h, 1 µM, compound concentration 1 uM, replicate 1
[6] = 24 h, 1 µM, compound concentration 1 uM, replicate 2
[7] = 24 h, 10 µM, compound concentration 10 uM, replicate 1
[8] = 24 h, 10 µM, compound concentration 10 uM, replicate 2

Question: Which results are given for `CC[C@@]1(O)C(=O)OCc2c1cc1n(c2=O)Cc2cc3ccccc3nc2-1` [CAMPTOTHECIN]?
Answer: Population Apoptotic (%) [1]: 68% and 80%; Population Fragmented Nuclei (%) [1]: 42% and 41% and 43%; Population Healthy Nuclei (%) [1]: 49% and 43% and 37%; Population Membrane Permeable-Phenotype (%) [1]: 10% and 7% and 5%; Population Mitochondria Different-Phenotype (%) [1]: 3% and 9% and 7%; Population Mitotic Cells (%) [1]: 31% and 20% and 19%; Population Normal (%) [1]: 84% and 52% and 47%; Population Pyknosed Nuclei (%) [1]: 8% and 15% and 19%; Total Cell Count [1]: 256 and 440 and 382; Population Fragmented Nuclei (%) [2]: 64% and 80%; Population Healthy Nuclei (%) [2]: 32% and 19% and 34%; Population Hoechst High Intensity Objects (%) [2]: 37% and 59% and 67%; Population Membrane Permeable-Phenotype (%) [2]: 15% and 16% and 6%; Population Mitochondria Different-Phenotype (%) [2]: 10% and 12% and 30%; Population Normal (%) [2]: 62% and 40% and 32%; Population Pyknosed Nuclei (%) [2]: 3% and 0% and 1%; Population Tubulin-Different-Phenotype (%) [2]: 21% and 28% and 24%; Population Apoptotic (%) [3]: 87%; Population Fragmented Nuclei (%) [3]: 34%; Population Healthy Nuclei (%) [3]: 43%; Population Hoechst High Intensity Objects (%) [3]: 27%; Population Membrane Permeable-Phenotype (%) [3]: 3%; Population Mitochondria Different-Phenotype (%) [3]: 11%; Population Mitotic Cells (%) [3]: 12%; Population Normal (%) [3]: 72%; Population Pyknosed Nuclei (%) [3]: 21%; Population Tubulin-Different-Phenotype (%) [3]: 9%; Total Cell Count [3]: 198; Population Apoptotic (%) [4]: 50%; Population Fragmented Nuclei (%) [4]: 65%; Population Healthy Nuclei (%) [4]: 30%; Population Hoechst High Intensity Objects (%) [4]: 41%; Population Membrane Permeable-Phenotype (%) [4]: 7%; Population Mitochondria Different-Phenotype (%) [4]: 7%; Population Mitotic Cells (%) [4]: 50%; Population Normal (%) [4]: 58%; Population Pyknosed Nuclei (%) [4]: 4%; Population Tubulin-Different-Phenotype (%) [4]: 7%; Total Cell Count [4]: 74; Population Apoptotic (%) [5]: 78% and 72% and 90%; Population Fragmented Nuclei (%) [5]: 39% and 40% and 34%; Population Healthy Nuclei (%) [5]: 48% and 43% and 55%; Population Membrane Permeable-Phenotype (%) [5]: 10% and 4% and 6%; Population Mitochondria Different-Phenotype (%) [5]: 7% and 15% and 8%; Population Mitotic Cells (%) [5]: 21% and 27% and 9%; Population Normal (%) [5]: 54% and 49% and 89%; Population Pyknosed Nuclei (%) [5]: 12% and 16% and 10%; Population Tubulin-Different-Phenotype (%) [5]: 16% and 11% and 12%; Total Cell Count [5]: 414 and 405 and 222; Population Fragmented Nuclei (%) [6]: 57% and 80% and 66%; Population Healthy Nuclei (%) [6]: 40% and 18% and 32%; Population Hoechst High Intensity Objects (%) [6]: 44% and 56% and 68%; Population Membrane Permeable-Phenotype (%) [6]: 15% and 16% and 0%; Population Mitochondria Different-Phenotype (%) [6]: 25% and 16% and 28%; Population Normal (%) [6]: 55% and 43% and 31%; Population Pyknosed Nuclei (%) [6]: 2% and 1%; Population Tubulin-Different-Phenotype (%) [6]: 20% and 29% and 36%; Population Apoptotic (%) [7]: 85%; Population Fragmented Nuclei (%) [7]: 34%; Population Healthy Nuclei (%) [7]: 45%; Population Hoechst High Intensity Objects (%) [7]: 28%; Population Membrane Permeable-Phenotype (%) [7]: 6%; Population Mitochondria Different-Phenotype (%) [7]: 9%; Population Mitotic Cells (%) [7]: 14%; Population Normal (%) [7]: 71%; Population Pyknosed Nuclei (%) [7]: 19%; Population Tubulin-Different-Phenotype (%) [7]: 7%; Total Cell Count [7]: 201; Population Apoptotic (%) [8]: 100%; Population Fragmented Nuclei (%) [8]: 65%; Population Healthy Nuclei (%) [8]: 31%; Population Hoechst High Intensity Objects (%) [8]: 42%; Population Membrane Permeable-Phenotype (%) [8]: 0%; Population Mitochondria Different-Phenotype (%) [8]: 0%; Population Mitotic Cells (%) [8]: 0%; Population Normal (%) [8]: 57%; Population Pyknosed Nuclei (%) [8]: 2%; Total Cell Count [8]: 77
